Results published in ChEMBL document CHEMBL3046864, “Synthesis and antifungal activity of a series of N-substituted [2-(2,4-dichlorophenyl)-3-(1,2,4-triazol-1-yl)]propylamines” (J Agric Food Chem, 2007).
Values after ≈ are worked out from the molar mass of the structure shown. Active and inactive are the calls of the source. No cut-off for these calls is given here.

Experiments:
Botrytis cinerea = assay: Fungicidal activity against Botryotinia fuckeliana assessed as inhibition of radial growth; type: functional, organism-based
Procedure, shortened: (§1)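 Strains from the IPV collection were maintained on potato dextrose agar. Radial growth on PDA was measured at 100–0.1 mg L-1. % inhibition was taken from the mean difference between treated and control cultures relative to control. % inhibition was plotted on a probit scale against dose to give EC50.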

Fusarium graminearum = assay: Fungicidal activity against Fusarium graminearum assessed as inhibition of radial growth; type: functional, organism-based
Procedure, shortened: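 The Fusarium isolate came from the IPV collection and was kept on PDA. Radial growth was measured on PDA plates at 100–0.1 mg L-1. Percentage inhibition was taken from the mean difference between treated and control cultures. EC50 came from a probit plot of percentage inhibition against dose.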

Pyrenophora teres = assay: Fungicidal activity against Pyrenophora teres assessed as inhibition of radial growth; type: functional, organism-based; procedure, shortened: as §1
Ustilago maydis = assay: Fungicidal activity against Ustilago maydis ATCC 14826 assessed as inhibition of fungal cell count; type: functional, organism-based; details: Mycosarcoma maydis
Procedure, shortened: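 U. maydis ATCC 14826 broth cultures were grown in Coursen and Sisler broth with compound. Growth was estimated by sporidial cell count at the end of treatment and expressed as % inhibition versus the untreated control.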

Oculimacula yallundae = assay: Fungicidal activity against Oculimacula yallundae assessed as inhibition of radial growth; type: functional, organism-based; procedure, shortened: as §1
Cercospora beticola = assay: Fungicidal activity against Cercospora beticola assessed as inhibition of radial growth; type: functional, organism-based; procedure, shortened: as §1
[1] = biological target: T1, Squalene monooxygenase (Mycosarcoma maydis) (UniProt A0A0D1C8X8); assay: Inhibition of squalene epoxidase in Ustilago maydis ATCC 14826 assessed as effect on squalene level at 0.01 to 100 mg/L measured after 18 hr post compound treatment
T1 sequence (whole entry): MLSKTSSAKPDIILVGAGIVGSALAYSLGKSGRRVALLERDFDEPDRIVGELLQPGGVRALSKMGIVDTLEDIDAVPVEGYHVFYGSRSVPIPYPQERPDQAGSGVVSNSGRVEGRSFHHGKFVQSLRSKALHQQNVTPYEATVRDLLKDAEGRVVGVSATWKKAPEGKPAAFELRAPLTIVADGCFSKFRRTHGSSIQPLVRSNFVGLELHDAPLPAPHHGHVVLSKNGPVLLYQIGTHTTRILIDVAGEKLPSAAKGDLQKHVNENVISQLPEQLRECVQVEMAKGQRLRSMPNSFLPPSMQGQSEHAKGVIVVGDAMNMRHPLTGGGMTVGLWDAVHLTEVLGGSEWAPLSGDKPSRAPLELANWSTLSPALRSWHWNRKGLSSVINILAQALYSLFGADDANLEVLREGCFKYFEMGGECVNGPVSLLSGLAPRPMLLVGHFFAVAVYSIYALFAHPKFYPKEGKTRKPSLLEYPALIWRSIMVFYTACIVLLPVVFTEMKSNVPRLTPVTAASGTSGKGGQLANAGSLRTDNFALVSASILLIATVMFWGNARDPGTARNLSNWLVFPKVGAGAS
Procedure, shortened: (§2)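 U. maydis was grown in Coursen and Sisler broth with compound at 0.01–100 mg L-1 for 18 h. Sporidia were harvested by centrifugation, spiked with dihydrocholesterol as a known-amount standard, and saponified in 20% KOH in 60% ethanol for 1 h at 90 °C. The unsaponifiable fraction, including squalene and 14-methyl sterols, was analysed by capillary GC-FID and GC-MS.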

[2] = biological target: T2, Lanosterol 14-alpha demethylase (Mycosarcoma maydis) (UniProt P49602); assay: Inhibition of 14alpha-demethylase in Ustilago maydis ATCC 14826 assessed as increase in 14-methyl sterols levels at 0.01 to 100 mg/L measured after 18 hr post compound treatment; procedure, shortened: as §2
T2 sequence (whole entry): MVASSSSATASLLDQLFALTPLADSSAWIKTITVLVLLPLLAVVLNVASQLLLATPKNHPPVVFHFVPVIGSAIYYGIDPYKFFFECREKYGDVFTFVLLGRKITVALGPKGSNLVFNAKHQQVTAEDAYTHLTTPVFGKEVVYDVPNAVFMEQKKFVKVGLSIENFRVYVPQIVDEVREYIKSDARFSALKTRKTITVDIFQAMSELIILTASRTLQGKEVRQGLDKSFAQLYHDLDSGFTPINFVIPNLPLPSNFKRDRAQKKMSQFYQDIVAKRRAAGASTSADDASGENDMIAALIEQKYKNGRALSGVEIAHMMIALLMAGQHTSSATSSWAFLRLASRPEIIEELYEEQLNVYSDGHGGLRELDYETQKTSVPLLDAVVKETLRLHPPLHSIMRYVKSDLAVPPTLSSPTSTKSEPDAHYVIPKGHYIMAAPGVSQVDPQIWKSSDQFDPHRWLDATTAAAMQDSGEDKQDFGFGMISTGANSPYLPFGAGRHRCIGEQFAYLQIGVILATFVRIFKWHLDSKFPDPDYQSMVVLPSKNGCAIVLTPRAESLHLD

Phytophthora infestans = assay: Antifungal activity against Phytophthora infestans infected 125 ug/mL compound pre-treated six-leaves stage tomato plant seedlings assessed as inhibition of disease measured after 7 days post fungal inoculation; type: functional
Procedure, shortened: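 Preventive application before inoculation. Tomato plants were sprayed with a P. infestans zoosporangia suspension (5 × 10^4 mL-1). Plants were held 24 h at 20 ± 1 °C and 100% RH, then moved to a greenhouse at 23 ± 1 °C and 70 ± 10% RH. Diseased leaf area was scored 7 days after inoculation against nontreated plants to give percentage disease inhibition.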

Puccinia recondita = assay: Antifungal activity against Puccinia recondita infected 125 ug/mL compound […] assessed as inhibition of wheat brown rust disease measured after 10 days post fungal inoculation; type: functional
Blumeria graminis = assay: Antifungal activity against Blumeria graminis f. sp. tritici infected in 125 ug/mL […] assessed as inhibition of wheat powdery mildew disease measured after 10 days post fungal inoculation; type: functional

Row | Structure (SMILES) | EC50 (Botrytis cinerea) [µg/mL] | EC50 (Fusarium graminearum) [µg/mL] | EC50 (Pyrenophora teres) [µg/mL] | EC50 (Ustilago maydis) [µg/mL] | EC50 (Oculimacula yallundae) [µg/mL] | EC50 (Cercospora beticola) [µg/mL] | inhibition [1] | inhibition [2] | inhibition (INH) (Phytophthora infestans) [%] | inhibition (INH) (Puccinia recondita) [%] | inhibition (INH) (Blumeria graminis) [%]
1 | C=CCN(CC(Cn1cncn1)c1ccc(Cl)cc1Cl)C1CC1 (centres undefined) | 4.4 (≈ 12.5 µM) | 55 (≈ 157 µM) | 3.2 (≈ 9.11 µM) | 0.01 (≈ 0.0285 µM) | 0.8 (≈ 2.28 µM) | 0.2 (≈ 0.569 µM) |  |  |  |  | 
2 | C=CCN(CC=C)CC(Cn1cncn1)c1ccc(Cl)cc1Cl (centres undefined) | 10 (≈ 28.5 µM) | > 100 | 6.5 (≈ 18.5 µM) | 0.22 (≈ 0.626 µM) | 3.6 (≈ 10.2 µM) | 2.6 (≈ 7.4 µM) | inactive | Active | 0 | 25 | 30
3 | Clc1ccc(C(CN(C2CC2)C2CC2)Cn2cncn2)c(Cl)c1 (centres undefined) | 7.5 (≈ 21.4 µM) | 55 (≈ 157 µM) | 5.5 (≈ 15.7 µM) | 0.02 (≈ 0.0569 µM) | 1.2 (≈ 3.42 µM) | 0.4 (≈ 1.14 µM) |  |  | 0 | 10 | 60
4 | NCC(Cn1cncn1)c1ccc(Cl)cc1Cl (centres undefined) | > 100 | > 100 | > 100 | 70.3 (≈ 259 µM) | > 100 | > 100 |  |  |  |  | 
5 | C#CCN(CC#C)CC(Cn1cncn1)c1ccc(Cl)cc1Cl (centres undefined) | 4.9 (≈ 14.1 µM) | 9 (≈ 25.9 µM) | 2.1 (≈ 6.05 µM) | 0.14 (≈ 0.403 µM) | 2.8 (≈ 8.06 µM) | 1.1 (≈ 3.17 µM) |  |  | 0 | 15 | 35
6 | CC(=O)NCC(Cn1cncn1)c1ccc(Cl)cc1Cl (centres undefined) | > 100 | > 100 | > 100 | 60 (≈ 192 µM) | > 100 | > 100 |  |  |  |  | 
7 | Clc1ccc(C(CN(Cc2ccccc2)Cc2ccccc2)Cn2cncn2)c(Cl)c1 (centres undefined) | 6 (≈ 13.3 µM) | > 100 | 1.9 (≈ 4.21 µM) | 0.09 (≈ 0.199 µM) | 17 (≈ 37.7 µM) | 4 (≈ 8.86 µM) |  |  |  |  | 
8 | O=C(NCC(Cn1cncn1)c1ccc(Cl)cc1Cl)c1ccccc1 (centres undefined) | 100 (≈ 266 µM) | > 100 | 11.5 (≈ 30.6 µM) | 1.9 (≈ 5.06 µM) | 80.3 (≈ 214 µM) | 2.5 (≈ 6.66 µM) |  |  |  |  | 
9 | Clc1ccc(C(CN(C/C=C/c2ccccc2)C/C=C/c2ccccc2)Cn2cncn2)c(Cl)c1 (centres undefined) | > 100 | > 100 | 6 (≈ 11.9 µM) | 0.65 (≈ 1.29 µM) | > 100 | 12.5 (≈ 24.8 µM) |  |  |  |  | 
10 | C=CCNCC(Cn1cncn1)c1ccc(Cl)cc1Cl (centres undefined) | > 100 | > 100 | > 100 | 19.9 (≈ 63.9 µM) | 91.3 (≈ 293 µM) | 31.7 (≈ 102 µM) |  |  |  |  | 
11 | FC(F)C(F)(F)OCC(Cn1cncn1)c1ccc(Cl)cc1Cl (centres undefined) [TETRACONAZOLE] | 0.04 (≈ 0.107 µM) |  |  |  |  |  |  |  | 0 | 100 | 100
12 | CN(C)CC(Cn1cncn1)c1ccc(Cl)cc1Cl (centres undefined) | 75 (≈ 251 µM) | > 100 | 42 (≈ 140 µM) | 2.5 (≈ 8.36 µM) | 6.5 (≈ 21.7 µM) | 8 (≈ 26.7 µM) |  |  |  |  | 
13 | Clc1ccc(C(CNC/C=C/c2ccccc2)Cn2cncn2)c(Cl)c1 (centres undefined) | 42 (≈ 108 µM) | 26 (≈ 67.1 µM) | 12 (≈ 31 µM) | 1.4 (≈ 3.61 µM) | 7.5 (≈ 19.4 µM) | 2.4 (≈ 6.2 µM) |  |  | 0 | 20 | 25
14 | C#CCNCC(Cn1cncn1)c1ccc(Cl)cc1Cl (centres undefined) | 38 (≈ 123 µM) | > 100 | 38 (≈ 123 µM) | 1.3 (≈ 4.2 µM) | 11 (≈ 35.6 µM) | 4 (≈ 12.9 µM) |  |  |  |  | 
15 | CC(C)(C)c1ccc(CN(Cc2ccc(C(C)(C)C)cc2)CC(Cn2cncn2)c2ccc(Cl)cc2Cl)cc1 (centres undefined) | > 100 | > 100 | > 100 | 9 (≈ 16 µM) | > 100 | 7 (≈ 12.4 µM) |  |  |  |  | 
16 | Clc1ccc(C(CNCc2ccccc2)Cn2cncn2)c(Cl)c1 (centres undefined) | > 100 | > 100 | 30.3 (≈ 83.9 µM) | 11.3 (≈ 31.3 µM) | 23.4 (≈ 64.8 µM) | 2.7 (≈ 7.47 µM) |  |  |  |  | 
17 | C/C=C/C(=O)NCC(Cn1cncn1)c1ccc(Cl)cc1Cl (centres undefined) | > 100 | > 100 | > 100 | 20.7 (≈ 61 µM) | > 100 | 60.5 (≈ 178 µM) |  |  |  |  | 
